Source: ChEMBL document CHEMBL4619773, “Chemoreactive-Inspired Discovery of Influenza A Virus Dual Inhibitor to Block Hemagglutinin-Mediated Adsorption and Membrane Fusion” (J Med Chem, 2020)
The source made the active and inactive calls. No cut-off for these calls is given here.

Experiments:
[1] = Toxicity in Kunming mouse assessed as effect on ALT level at 5 to 10 mg/kg/day, po for 7 days; type: organism-based; conditions: in vivo, 168 h
Method in brief: (§1)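 Male Kunming mice (20–25 g) received compound orally at 5 or 10 mg/kg/day, suspended in 0.5% sodium carboxymethyl cellulose, once daily for 7 days; controls received vehicle. Serum was collected under isoflurane 24 h after the last dose. AST, ALT, CR, BUN, LDH, CK and CK-MB were measured with commercial kits.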

[2] = Cumulative drug excretion in mouse feces at 0.5 mg/kg, iv administered as single dose measured after 72 hrs; type: ADME, organism-based; conditions: faeces, read-out: Drug excretion
Method in brief: (§2)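 Single oral (gavage, 0.5% CMC-Na) or iv (tail vein, PEG400) dosing was given to male Kunming mice or Sprague Dawley rats held in metabolic cages. Urine and feces were collected at intervals to 72 h. Feces were dried, ground and homogenized in water (1:9 w/v). Samples were precipitated with acetonitrile containing internal standard and analysed by LC-MS/MS.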

[3] = AUC (0 to t) in mouse at 0.5 mg/kg, iv administered as single dose; type: ADME, organism-based; conditions: in vivo
Method in brief: (§3)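 Male Kunming mice (20-25 g) and male Sprague Dawley rats (180-220 g) were fasted 12 h before dosing. Oral dosing was by gavage as a suspension in 0.5% sodium carboxymethyl cellulose; iv dosing was via tail vein in PEG400. Serial plasma samples were taken to 24 h, protein-precipitated with acetonitrile plus N-CH3 internal standard, and quantified by LC-MS/MS (n=3). Bioavailability = AUCoral/AUCiv.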

[4] = Toxicity in Kunming mouse assessed as effect on LDH level at 5 to 10 mg/kg/day, po for 7 days; type: organism-based; conditions: in vivo, 168 h; method in brief: as §1
[5] = Metabolic stability in mouse liver microsomes at 2 uM after 60 mins; type: ADME, Microsome; conditions: read-out: Stability
Method in brief: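 Mouse, rat or human liver microsomes (final 0.5 mg/mL protein) were preincubated with an NADPH-regenerating system in 50 mM Tris-HCl pH 7.4 at 37 °C for 5 min. Compound was added at 2 µM final and incubated at 37 °C; NADPH-free incubations served as controls. Reactions were quenched with acetonitrile plus internal standard at 60 min. Percent remaining was measured by LC-MS/MS (n=3).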

Influenza A virus [6] = test: Antiviral activity against Influenza A virus (A/Puerto Rico/8/1934(H1N1)) infected in Kunming mouse assessed as decrease in lung TNFalpha level at 5 to 10 mg/kg/day, po starting 4 hrs after viral challenge and continued for 4 days by ELISA; type: functional, organism-based
Method in brief: (§4)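 Four-week-old female Kunming mice received PR8 intranasally (500 PFU/mouse in 40 µL PBS) and were then dosed once daily orally or intranasally. Lungs were collected on day 4, and TNF-α and IL-6 in lung tissue were measured by ELISA.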

[7] = biological target: Hemagglutinin (Influenza A virus (A/Puerto Rico/8/1934(H1N1)), UniProt P03452); test: Binding affinity to Influenza A virus (A/California/04/2009(H1N1)) Hemagglutinin at 1.5625 to 50 uM by SPR assay
Sequence of Hemagglutinin (Influenza A virus (A/Puerto Rico/8/1934(H1N1)), UniProt P03452) (P03452 whole entry): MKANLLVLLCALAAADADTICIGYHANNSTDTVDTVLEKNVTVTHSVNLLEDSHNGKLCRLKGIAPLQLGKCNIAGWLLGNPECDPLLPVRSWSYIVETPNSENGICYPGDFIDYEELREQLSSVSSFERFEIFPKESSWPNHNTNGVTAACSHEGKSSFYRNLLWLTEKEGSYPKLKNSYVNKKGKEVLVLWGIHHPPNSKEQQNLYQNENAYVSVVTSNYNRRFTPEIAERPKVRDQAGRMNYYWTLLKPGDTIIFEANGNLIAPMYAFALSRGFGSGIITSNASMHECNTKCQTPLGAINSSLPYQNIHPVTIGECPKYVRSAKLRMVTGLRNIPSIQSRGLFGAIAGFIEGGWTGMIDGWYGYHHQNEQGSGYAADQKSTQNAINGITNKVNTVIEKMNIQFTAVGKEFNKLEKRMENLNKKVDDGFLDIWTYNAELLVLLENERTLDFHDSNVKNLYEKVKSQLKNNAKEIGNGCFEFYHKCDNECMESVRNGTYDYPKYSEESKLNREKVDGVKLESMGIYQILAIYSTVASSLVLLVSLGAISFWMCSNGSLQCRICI
Method in brief: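 HA protein was immobilized on CM5 chips. Compound (50, […], 12.5, 6.25, 3.125, 1.5625 µM) was injected for 2 min, followed by a 10-min PBST wash and regeneration with 2 mM NaOH for 30 s. Runs were at 25 °C with 2 µl/s flow, using a blank HA-free reference channel. KD was obtained from kinetic fitting.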

[8] = AUC (0 to t) in rat at 3.5 mg/kg , po administered as single dose; type: ADME, organism-based; conditions: in vivo; method in brief: as §3
[9] = Tmax in rat at 3.5 mg/kg , po administered as single dose; type: ADME, organism-based; conditions: in vivo
Method in brief: (§5)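 Male Kunming mice (20–25 g) and male SD rats (180–220 g) were fasted 12 h before dosing. Compound was suspended in 0.5% CMC-Na and given by gavage (5 mg/kg mice, 3.5 mg/kg rats), or dissolved in PEG400 and given iv via tail vein (0.5 mg/kg mice, 0.35 mg/kg rats). Plasma was sampled from 5 min to 24 h and analysed by LC-MS/MS (n=3). F = AUCoral/AUCiv.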

[10] = Oral bioavailability in rat at 3.5 mg/kg administered as single dose; type: ADME, organism-based; conditions: in vivo; method in brief: as §5
Influenza A virus [11] = test: Antiviral activity against Influenza A virus (A/Puerto Rico/8/1934(H1N1)) infected in MDCK cells assessed as decrease in viral titers at 50 ug/ml added during adsorption stage and measured 24 hrs post infection by HA assay; type: functional, organism-based
Method in brief: (§6)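 MDCK cells were infected at high moi (≈3.0 PFU/cell). Virus-containing supernatants were serially diluted 2-fold and mixed with an equal volume of 1% chicken red blood cells. After 60 min at 4 °C, wells were scored for button sedimentation versus opaque agglutination to give titers.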

Influenza A virus [12] = test: Antiviral activity against Influenza A virus (A/Puerto Rico/8/1934(H1N1)) infected in human A549 cells assessed as reduction in endocytosis and nuclear import of viral RNP by measuring green fluorescence of NP protein in both cytoplasm and nucleus at 25 ug/ml during early infection stage (0 to 2 hrs post infection) by indirect immunofluorescence assay; type: functional, organism-based
Method in brief: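 PR8 virus was pretreated with or without 25 µg/ml compound for 1 h at 37 °C before infection. After adsorption, compound- or DMSO-containing medium was added. At 2 h p.i. cells were fixed (4% PFA), permeabilized (0.5% Triton X-100) and blocked (2% BSA). They were stained with anti-NP antibody, FITC secondary antibody and DAPI, then imaged by confocal microscopy.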

[13] = Cumulative drug excretion in mouse urine at 5 mg/kg, po administered as single dose measured after 72 hrs; type: ADME, organism-based; conditions: read-out: Drug excretion; method in brief: as §2
[14] = Cumulative drug excretion in rat feces at 0.35mg/kg, iv administered as single dose measured after 72 hrs; type: ADME, organism-based; conditions: faeces, read-out: Drug excretion; method in brief: as §2
Influenza A virus [15] = test: Antiviral activity against Influenza A virus (A/Puerto Rico/8/1934(H1N1)) infected in Kunming mouse assessed as decrease in lung TNFalpha level at 20 to 40 ug/day dosed intranasally starting 4 hrs after viral challenge and continued for 4 days by ELISA; type: functional, organism-based; method in brief: as §4
Influenza A virus H3N2 = test: Antiviral activity against Influenza A virus H3N2 (A/swine/Minnesota/02719/2009) infected in MDCK cells incubated for 3 days by crystal violet staining based plaque assay; type: functional, organism-based; conditions: 72 h
Method in brief: (§7)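 Confluent MDCK monolayers were exposed to 10-fold serial virus dilutions for 1 h at 37 °C, then washed. The overlay was DMEM with 1.5% agarose, 0.02% DEAE-dextran and 1 µg/ml TPCK-trypsin. After 3 days at 37 °C in 5% CO2, cells were fixed with 0.05% glutaraldehyde, stained with 1% crystal violet in 20% ethanol, and plaques were counted.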

[16] = Toxicity in Kunming mouse assessed as effect on CK-MB level at 5 to 10 mg/kg/day, po for 7 days; type: organism-based; conditions: in vivo, 168 h; method in brief: as §1
Influenza A virus [17] = test: Antiviral activity against Influenza A virus (A/California/04/2009(H1N1)) infected in MDCK cells by HA assay; type: functional, organism-based; method in brief: as §6
[18] = Toxicity in Kunming mouse assessed as effect on creatine kinase level at 5 to 10 mg/kg/day, po for 7 days; type: organism-based; conditions: in vivo, 168 h; method in brief: as §1
[19] = Toxicity in Influenza A virus (A/Puerto Rico/8/1934(H1N1)) infected Kunming mouse assessed as induction of body weight loss at 5 to 10 mg/kg/day, po starting 4 hrs after viral challenge and continued for 7 days by plaque assay; type: organism-based; conditions: in vivo
Influenza A virus [20] = test: Antiviral activity against Influenza A virus (A/Aichi/2/1968(H3N2)) infected in MDCK cells incubated for 3 days by crystal violet staining based plaque assay; type: functional, organism-based; conditions: 72 h; method in brief: as §7

Question: Which results are given for `CC(=O)c1cc(C)c(O)c(Cc2[nH]c3ccccc3c2Cc2c(O)c(C)cc(C(C)=O)c2O)c1O`?
Answer: Activity [1]: Non-Toxic; dose excreted at 72 h [2]: 29.1%; AUC(0-t) [3]: 269 ng·h/mL; Activity [4]: Non-Toxic; remaining at 1 h, 2 µM [5]: 0.8%; Activity (Influenza A virus [6]): Active; Kd [7]: 6.9 µM; AUC(0-t) [8]: 1360 ng·h/mL; Tmax [9]: 4.3 h; bioavailability [10]: 1.4%; Activity (Influenza A virus [11]): Active; Activity (Influenza A virus [12]): Active; dose excreted at 72 h [13]: 0.03%; dose excreted at 72 h [14]: 7.2%; Activity (Influenza A virus [15]): Active; IC50 (Influenza A virus H3N2): < 13 µg/mL; Activity [16]: Non-Toxic; Activity (Influenza A virus [17]): Dose-dependent effect; Activity [18]: Non-Toxic; Activity [19]: Non-Toxic; IC50 (Influenza A virus [20]): < 13 µg/mL
